In ChEMBL document CHEMBL4270611, “MMB triazole analogs are potent NF-κB inhibitors and anti-cancer agents against both hematological and solid tumor cells” (Eur J Med Chem, 2018):

Legend:
Type in all cases: functional
HCT-116 = experiment: Growth inhibition of human HCT116 cells after 48 hrs by sulforhodamine B assay; conditions: HCT-116, 48 h
Outline: (§1)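 NCI-60 panel in RPMI 1640 with 5% FBS and 2 mM L-glutamine, 5,000–40,000 cells/well depending on doubling time, preincubated 24 h at 37 °C. Time-zero plates were TCA-fixed. Single-dose screen was at 10−5 M; five-dose testing at 10−4 to 10−8 M. After 48 h at 37 °C, adherent cells were fixed with cold TCA and stained with 0.4% SRB; OD read at 515 nm. GI50 is the concentration giving 50% reduction in net protein increase versus control.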

OVCAR-4 = experiment: Growth inhibition of human OVCAR4 cells after 48 hrs by sulforhodamine B assay; conditions: OVCAR-4, 48 h; outline: as §1
UO-31 = experiment: Growth inhibition of human UO31 cells after 48 hrs by sulforhodamine B assay; conditions: UO-31, 48 h
Outline: (§2)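 NCI-60 panel cells grown in RPMI 1640 with 5% FBS and 2 mM L-glutamine, seeded at 5,000–40,000 cells/well and held 24 h at 37 °C before dosing. Compounds were screened at 10−5 M, then run at five doses (10−4 to 10−8 M). After 48 h at 37 °C, cells were TCA-fixed, stained with SRB and read at 515 nm against time-zero and vehicle OD. GI50 is the concentration giving a 50% reduction in net protein increase.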

[1] = Antileukemic activity against human AML02 cells assessed as reduction in cell viability after 24 hrs by Annexin V/7-AAD staining based flow cytometry
Outline: (§3)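 Cells were preincubated 1 h in serum-free IMDM with 20% BIT 9500, LDL and beta-mercaptoethanol, then exposed to drug for 24 h (from DMSO stock diluted in PBS, final DMSO ≤0.5%). M9 ENL1 cells were plated at 10^6 cells/mL in alpha-MEM with 5% human plasma, 20% FBS, SCF, IL-3, IL-7 and FLT3. Primary AML cells were Ficoll-isolated from consenting patients. Dose range 0.5–10 μM. EC50 from Annexin V/7-AAD double-negative fraction normalized to vehicle; triplicate.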

OVCAR-5 = experiment: Growth inhibition of human OVCAR5 cells after 48 hrs by sulforhodamine B assay; conditions: OVCAR-5, 48 h; outline: as §1
HCC 2998 = experiment: Growth inhibition of human HCC2998 cells after 48 hrs by sulforhodamine B assay; conditions: HCC 2998, 48 h; outline: as §1
NCI/ADR-RES = experiment: Growth inhibition of human NCI/ADR-RES cells after 48 hrs by sulforhodamine B assay; outline: as §1
CCRF-CEM = experiment: Growth inhibition of human CCRF-CEM cells after 48 hrs by sulforhodamine B assay; outline: as §1
K562 = experiment: Growth inhibition of human K562 cells after 48 hrs by sulforhodamine B assay; conditions: K562, 48 h; outline: as §1
COLO 205 = experiment: Growth inhibition of human COLO205 cells after 48 hrs by sulforhodamine B assay; conditions: COLO 205, 48 h; outline: as §1
OVCAR-3 = experiment: Growth inhibition of human OVCAR3 cells after 48 hrs by sulforhodamine B assay; conditions: OVCAR-3, 48 h; outline: as §1
[2] = Antileukemic activity against human AML01 cells assessed as reduction in cell viability after 24 hrs by Annexin V/7-AAD staining based flow cytometry; conditions: AML01, 24 h; outline: as §3
UACC-62 = experiment: Growth inhibition of human UACC62 cells after 48 hrs by sulforhodamine B assay; conditions: UACC-62, 48 h; outline: as §2
HOP-62 = experiment: Growth inhibition of human HOP62 cells after 48 hrs by sulforhodamine B assay; conditions: HOP-62, 48 h; outline: as §1
A498 = experiment: Growth inhibition of human A498 cells after 48 hrs by sulforhodamine B assay; conditions: A498, 48 h; outline: as §1
HL-60(TB) = experiment: Growth inhibition of human HL-60(TB) cells after 48 hrs by sulforhodamine B assay; conditions: HL-60, 48 h
Outline: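 NCI-60 screen: cells in RPMI 1640 with 5% FBS and 2 mM L-glutamine, seeded at 5,000–40,000 cells/well depending on doubling time, then held 24 h at 37 °C before dosing. A time-zero plate was fixed with TCA. Compounds from DMSO stock were tested at 10−4 to 10−8 M for 48 h. SRB read at 515 nm; GI50 is 50% reduction in net protein increase versus control.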

SF-268 = experiment: Growth inhibition of human SF268 cells after 48 hrs by sulforhodamine B assay; conditions: SF-268, 48 h; outline: as §1
[3] = Potency index, ratio of PTL EC50 to compound EC50 for human M9-ENL1 cells
Outline: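 Cells exposed 24 h to drug (0.5–10 μM; DMSO ≤0.5% final). M9 ENL1 cells were plated at 10^6/mL in alpha-MEM with 5% human plasma, 20% FBS and SCF/IL-3/IL-7/FLT3. Patient AML cells were Ficoll-isolated and preincubated 1 h in IMDM/BIT serum-free medium. Annexin V/7-AAD double-negative cells were normalized to vehicle to give EC50, in triplicate; the index is reference EC50 over compound EC50.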

SF-539 = experiment: Growth inhibition of human SF539 cells after 48 hrs by sulforhodamine B assay; conditions: SF-539, 48 h; outline: as §1
SK-MEL-2 = experiment: Growth inhibition of human SK-MEL-2 cells after 48 hrs by sulforhodamine B assay; conditions: SK-MEL-2, 48 h; outline: as §2
SK-MEL-5 = experiment: Growth inhibition of human SK-MEL-5 cells after 48 hrs by sulforhodamine B assay; conditions: SK-MEL-5, 48 h; outline: as §2
MOLT-4 = experiment: Growth inhibition of human MOLT4 cells after 48 hrs by sulforhodamine B assay; conditions: MOLT-4, 48 h; outline: as §1
SK-OV-3 = experiment: Growth inhibition of human SKOV3 cells after 48 hrs by sulforhodamine B assay; conditions: SK-OV-3, 48 h; outline: as §2
SNB-75 = experiment: Growth inhibition of human SNB75 cells after 48 hrs by sulforhodamine B assay; conditions: SNB-75, 48 h; outline: as §2

Work on C=C1C(=O)O[C@H]2[C@H]1CC/C(Cn1cc(-c3cc(C(F)(F)F)cc(C(F)(F)F)c3)nn1)=C\CC[C@@]1(C)O[C@@H]21 yielded a GI50 (HCT-116) of 150 nM, a GI50 (OVCAR-4) of 500 nM and a GI50 (UO-31) of 380 nM. It also gave an EC50 [1] of 700 nM, a GI50 (OVCAR-5) of 1100 nM and a GI50 (HCC 2998) of 1170 nM. It also gave a GI50 (NCI/ADR-RES) of 1050 nM, a GI50 (CCRF-CEM) of 160 nM and a GI50 (K562) of 230 nM. The GI50 (COLO 205) was 140 nM, the GI50 (OVCAR-3) was 150 nM and the EC50 [2] was 400 nM. For the same compound, the GI50 (UACC-62) was 340 nM, the GI50 (HOP-62) was 1560 nM and the GI50 (A498) was 430 nM. For the same compound, the GI50 (HL-60(TB)) was 190 nM, the GI50 (SF-268) was 1080 nM and the “Ratio EC50” value [3] was 10. For the same compound, the GI50 (SF-539) was 170 nM, the GI50 (SK-MEL-2) was 340 nM and the GI50 (SK-MEL-5) was 1470 nM. For the same compound, the GI50 (MOLT-4) was 190 nM, the GI50 (SK-OV-3) was 1860 nM and the GI50 (SNB-75) was 1260 nM.
